# Source: ChEMBL document CHEMBL1955744, “Bis-pyrrolyl-tetrazolyl derivatives as hybrid polar compounds: A case of lipophilic functional bioisosterism with bis-acetamides” (2012)
# Activity calls are given as the source filed them. No cut-off for these calls is given here.
# How the values were obtained:
# [1] = system: MEL; assay: Growth inhibition of MEL cells after 48 hrs; assay type: functional, cell-based; conditions: Mus musculus
# In short: (§1)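 MEL cells seeded at 1.0 x 10^5 cells/mL in DMEM with 10% v/v FBS and 1% PS, 37 °C, 5% CO2. Agents dissolved in DMSO (final DMSO below 0.5% v/v) and tested at 0.01–100 µM for 48 h. Cells counted by Neubauer hemocytometer. Growth given as percentage of untreated control.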
# [2] = Growth inhibition of MEL cells at 0.01 to 100 uM after 48 hrs relative to control; assay type: functional, Mus musculus; in short: as §1
# [3] = Induction of cell differentiation in MEL cells at 100 uM after 96 hrs by benzidine staining; assay type: functional, Mus musculus
# In short: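 MEL cells were seeded at 1.0 x 10^5 cells/mL in DMEM with 10% FBS and 1% PS at 37 °C, 5% CO2, then exposed to 100 µM agent in DMSO (final DMSO below 0.5% v/v) for 96 h. HMBA 5 mM served as positive control. Hb-producing cells were scored by benzidine-H2O2 staining and reported as percentage benzidine-positive.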
# [4] = system: MEL; assay: Induction of cell differentiation in MEL cells assessed as hemoglobin accumulation at 5 mM by after 24 to 96 hrs by spectrophotometry; assay type: functional, cell-based; conditions: Mus musculus
# In short: (§2)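 MEL cells (1.0 x 10^5 cells/mL, DMEM/10% FBS/1% PS, 37 °C, 5% CO2) were treated with 10^-4 M agent or 5 mM HMBA, alongside untreated controls. Total cellular Hb was measured spectrophotometrically in samples taken over a 24–96 h time course.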
# [5] = Upregulation of beta-major globin gene expression in MEL cells at 5 mM after 24 to 96 hrs by RT-PCR analysis; assay type: functional, cell-based; conditions: Mus musculus
# In short: (§3)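 MEL cells were treated with 10^-4 M agent or 5 mM HMBA for 0, 24, 48, 72 and 96 h, with untreated cells as control. Cells were washed in PBS. Total cytoplasmic RNA (1 µg/reaction) was extracted by acid guanidinium thiocyanate-phenol-chloroform and run in one-step RT-PCR: 50 °C 30 min, 94 °C 2 min, then 30 cycles of 94/58/72 °C, then 72 °C 10 min. β-major globin primers were used with β-actin as internal control.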
# [6] = system: MEL; assay: Growth inhibition of MEL cells at 0.1 mM; assay type: functional, cell-based; conditions: Mus musculus, TDE = time-dependent effect
# In short: (§4)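 Exponentially growing MEL cells (1.0 x 10^5 cells/mL, DMEM/10% FBS/1% PS, 37 °C, 5% CO2) were exposed to 10^-4 M agent in DMSO. Untreated cultures served as control and HMBA 5 mM as reference. Samples were removed at various intervals up to 96 h and counted by hemocytometer. Growth was expressed as absolute number or as percentage of control.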
# [7] = system: MEL; assay: Induction of cell differentiation in MEL cells assessed as hemoglobin accumulation at 0.1 mM by after 24 to 96 hrs by spectrophotometry; assay type: functional, cell-based; conditions: Mus musculus; in short: as §2
# [8] = Upregulation of beta-major globin gene expression in MEL cells at 0.1 mM after 24 to 96 hrs by RT-PCR analysis; assay type: functional, cell-based; conditions: Mus musculus; in short: as §3
# [9] = Growth inhibition of MEL cells at 0.1 mM after 96 hrs; assay type: functional; conditions: Mus musculus, read-out: GI; in short: as §4
SMILES,growth inhibition (GI) [1],growth inhibition (GI) [2] [%],Activity [3] [%],Activity [4],Activity [5],growth inhibition (GI) [6],Activity [7],Activity [8],inhibition of growth at 100 µM [9] [%]
c1ccn(-c2nnn(CCCCCCCn3nnc(-n4cccc4)n3)n2)c1,Dose-dependent effect,30,5,,,,,,
CC(=O)NCCCCCCNC(C)=O,,,,Active,Active,,,,
c1ccn(-c2nnn(CCCCCn3nnc(-n4cccc4)n3)n2)c1,Dose-dependent effect,30,5,,,,,,
CNC(=O)c1cccn1-c1nnn(CCCCCCn2nnc(-n3cccc3C(=O)NC)n2)n1,Dose-dependent effect,30,5,,,,,,
c1ccn(-c2nnn(CCCCCCn3nnc(-n4cccc4)n3)n2)c1,Dose-dependent effect,30,30,,,tde,Active,Active,> 75
c1ccn(-c2nnn(Cc3ccc(Cn4nnc(-n5cccc5)n4)cc3)n2)c1,Dose-dependent effect,30,5,,,,,,
